# Experiment: Toxicity liver stage against HepG2, at 10uM
# Assay type: cell-based
# Design: test concentration 10 uM, cell line HepG2-A16-CD81EGFP
# Details: human, HepG2-A16-CD81EGFP cells; read-out: INHIBITION
# In short: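 Uninfected HepG2-A16-CD81EGFP cells, 3 × 10^3 per well, 1536-well, plated on prespotted compound at 10 μM final, parasite-free screening media added to match infected plates; puromycin 10 μM positive, DMSO 0.5% negative; run in parallel with 48 h PbLuc assay at 37 °C, 5% CO2; viability by CellTiter-Glo luminescence, normalized to controls.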
row,Compound,cytotoxicity at 10 µM
1,Cn1cnc2nc3n(c2c1=O)CCC3,-0.409%
2,N#Cc1ccc(C(=O)N2CCOC[C@H](Oc3cnccn3)C2)cc1,5.88%
3,CCc1nnc(SCc2cc(=O)n3c4c(sc3n2)CCCC4)[nH]1,-3.91%
4,NC(=O)Cn1c(CO)cnc1SCc1ccccc1Cl,0.252%
5,CCCNC(=O)Cn1cc(OC)c(=O)cc1CSc1nc(C)cc(C)n1,4.46%
6,COc1ccc(CNC(=O)NCC(O)(c2cccs2)C2CC2)cc1 (configuration not stated),0.227%
7,Cc1noc(CNC(=O)CN(C)c2nc3ccccc3s2)n1,-2.43%
8,O=C1CCC2(CCCN(C(=O)c3cnccn3)CC2)N1 (configuration not stated),-2.66%
9,O=C1CO[C@@H]2CN(C(=O)CCc3ccccc3)C[C@H]2N1,6.06%
10,COCCC(=O)N1CCCC2(CCN(c3ccccc3)C2=O)C1 (configuration not stated),-1.66%
11,O=C(Nc1ccccc1)N1C[C@@H]2OCCN(C(=O)c3ccco3)[C@@H]2C1,-150%
12,O=C(C1CCC1)N1CCO[C@@H]2CNC[C@@H]21,1.44%
13,CC(C)C(=O)N1CCN(S(C)(=O)=O)CC2(CC(=O)N(C)C2)C1 (configuration not stated),8.91%
14,CSc1nc2ncc3c(=O)n(C)ccc3n2n1,-11.6%
15,Cc1nnc([C@H]2CC[C@@H]3[C@@H](CCN3Cc3c(C)noc3C)O2)o1,-2.26%
16,Cc1ccc2nnc(C(=O)NCC3CCCC3)nc2c1,6.47%
17,Cc1nn(C(C)C)c2cn(CC(=O)NC3CCSCC3)nc12,-2.72%
18,CC(C)N1CCCC(Cc2nccnc2Cl)C1 (configuration not stated),-3.22%
19,O=C(CCOc1ccccc1F)NC1CCCN(c2ccccn2)C1 (configuration not stated),-5.67%

row,Compound,cytotoxicity at 10 µM
1,CC[C@@H](Cn1ncc2ccccc2c1=O)NC(=O)c1cnccn1,6.4%
2,O=C(Cc1cccnc1)N1CC(Cc2nccc3cc[nH]c23)C1,4.87%
3,CCC(CC)N1CCC(c2[nH]ncc2S(C)(=O)=O)C1 (configuration not stated),-3.51%
4,Cc1cccc(N2CCCC2c2nc(C)ncc2CN(C)C)n1 (configuration not stated),-2.17%
5,CC(C)(C)c1nnc2n1C(C(=O)N1CCOCC1)CC2 (configuration not stated),1.52%
6,CC(Cc1ccco1)NS(=O)(=O)N1CCCCCC1 (configuration not stated),2.29%
7,COc1ccc(F)cc1CN(CC(N)=O)C(C)C,-1.68%
8,Cc1nc(C)n(CC2CCCN2c2ncnc3sccc23)n1 (configuration not stated),-1.09%
9,CCN(Cc1ccco1)C(=O)NCC(C)N1CCc2sccc2C1 (configuration not stated),9.08%
10,CCc1ocnc1C(=O)N1CCC2(CC1)OCC(C)O2 (configuration not stated),4.44%
11,CNC(=O)c1cc(NC(=O)NC(C)CCc2cccn2C)ccc1F (configuration not stated),-2.01%
12,CCCC(=O)N1CCC2(CC1)OCCO2,5.22%
13,Cn1ccnc1CCNS(=O)(=O)c1cccc(Br)c1,4.95%
14,OC(CNCCn1cccn1)COc1ccc(Br)cc1 (configuration not stated),-8.03%
15,COc1ccc(CNC(=O)NC2CCN(c3ccccc3)C2=O)cc1 (configuration not stated),-2.98%
16,CS(=O)(=O)CCOc1nc(-c2ccccc2Cl)no1,-11.2%
17,CCn1nc2c(cc1=O)CN(Cc1nc(C)c3ccccc3n1)CC2,-9.35%
18,CN(Cc1ccncc1)C(=O)NC1CCS(=O)(=O)C1 (configuration not stated),-2.94%
19,Cc1nc(CNC(=O)Nc2cc(C(F)(F)F)c[nH]c2=O)cs1,0.868%

row,Compound,cytotoxicity at 10 µM
1,COCc1csc(NC(=O)NCc2ccccn2)n1,11.3%
2,CN(C)C(=O)C1CCCN1CCCNC(=O)Cc1ccccc1F (configuration not stated),0.646%
3,CCCc1nc(CNc2cccc(C(=O)N3CCCC(O)C3)c2)no1 (configuration not stated),-5.35%
4,CCC(=O)NCC(=O)NCC1(c2c(F)cccc2F)CCCC1,-0.147%
5,Cc1cc(CNC(=O)Cc2cccs2)ccc1S(C)(=O)=O,-2.74%
6,CC(C)(C)n1nc(C2CC2)cc1C(=O)NCC1(C(N)=O)CCOCC1,-11.1%
7,CC(C)c1ccc(C(=O)O)cc1S(=O)(=O)Nc1ccc(=O)n(C)c1,-13.1%
8,CC(C)c1nn(C)c(N(C)C)c1CNC1CCCCNC1=O (configuration not stated),2.91%
9,COc1cc(F)c(S(=O)(=O)Nc2cnc(O)cc2C)cc1OC,5.66%
10,COCCNC(=O)Cn1cc(NC(=O)c2cccc(Cl)c2Cl)cn1,-7.04%
11,CC(C)(CNc1c(C#N)cnc2ccc(Cl)cc12)C(N)=O,9.19%
12,CN(C)C(CNC(=O)c1[nH]nc(C2CC2)c1Br)C1CC1 (configuration not stated),-4.14%
13,CC(c1nc(C(C)(C)C)no1)S(=O)(=O)CC(=O)N1CCCC1 (configuration not stated),-2.21%
14,CC(=O)NCC1CCCN(C(=O)Cc2c(C)noc2C)C1 (configuration not stated),17.4%
15,Cn1ncnc1NS(=O)(=O)c1ccc(F)cc1,7.66%
16,Cc1cc(Br)ccc1NCc1ccc(C(=O)N(C)C)[nH]1,5.68%
17,Cc1cccc(CNC(CN2CCN(C)CC2)c2ccccc2)c1 (configuration not stated),-3.61%
18,Cc1cc(NC(=O)CCc2ccsc2)n(C)n1,17.8%
19,COc1ccc(NC(=O)CNc2ccc(Br)cc2F)cc1,0.795%
